In ChEMBL document CHEMBL1131146, “4-Alkynylphenyl imidazolylpropyl ethers as selective histamine H3-receptor antagonists with high oral central nervous system activity” (J Med Chem, 1998):

Experiments:
[1] = target: Histamine H1 receptor (Cavia porcellus) (UniProt P31389); assay: Compound was tested in vitro for its Histamine H1 receptor activity on guinea pig ileum.; assay type: functional, tissue-based
[2] = target: Histamine H3 receptor (Mus musculus) (UniProt P58406); assay: In vivo antagonist activity at Histamine H3 receptor was screened by measuring the effect on brain histamine turnover after oral application to mice.; assay type: functional, organism-based
Summary of the method: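 Swiss mice dosed orally; in vivo H3 antagonist activity tested at least in triplicate, per Garbarg et al.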

[3] = target: Histamine H3 receptor (Rattus norvegicus) (UniProt Q9QYN8); assay: (§1) In vitro antagonist potency at Histamine H3 receptor measured as K+-evoked [3H]histamine release from synaptosomes of rat cerebral cortex.; assay type: functional, subcellular; conditions: Brain
Summary of the method: (§2)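 Rat cerebral cortex synaptosomes; [³H]histamine release evoked by K⁺ depolarization; antagonist activity measured at least in triplicate, per Garbarg et al.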

[4] = target: Histamine H2 receptor (Cavia porcellus) (UniProt P47747); assay: Compound was tested in vitro for its Histamine H2 receptor activity on guinea pig atrium.; assay type: functional, tissue-based; conditions: Cardiac atrium
[5] = target: Histamine H3 receptor (Rattus norvegicus, UniProt Q9QYN8); assay: as §1; assay type: functional, subcellular, Brain; summary of the method: as §2
[6] = target: Histamine H1 receptor (Cavia porcellus) (UniProt P31389); assay: Compound was tested in vitro for its Histamine H1 receptor activity on guinea pig ileum; assay type: functional, tissue-based

Sequence of Histamine H1 receptor (Cavia porcellus) (P31389 whole entry): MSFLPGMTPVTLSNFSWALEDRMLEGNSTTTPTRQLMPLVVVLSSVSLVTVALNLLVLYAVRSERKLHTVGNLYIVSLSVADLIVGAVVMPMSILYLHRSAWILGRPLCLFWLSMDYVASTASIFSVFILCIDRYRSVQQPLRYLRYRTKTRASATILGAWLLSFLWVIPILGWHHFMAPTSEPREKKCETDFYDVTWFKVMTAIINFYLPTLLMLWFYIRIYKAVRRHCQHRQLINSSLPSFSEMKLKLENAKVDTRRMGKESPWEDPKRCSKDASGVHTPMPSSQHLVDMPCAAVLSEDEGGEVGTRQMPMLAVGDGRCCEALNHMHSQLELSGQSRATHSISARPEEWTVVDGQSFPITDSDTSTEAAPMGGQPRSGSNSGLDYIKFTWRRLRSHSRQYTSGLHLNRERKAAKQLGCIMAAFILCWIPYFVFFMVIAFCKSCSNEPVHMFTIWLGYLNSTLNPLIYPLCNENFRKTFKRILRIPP
Sequence of Histamine H3 receptor (Mus musculus) (P58406 whole entry): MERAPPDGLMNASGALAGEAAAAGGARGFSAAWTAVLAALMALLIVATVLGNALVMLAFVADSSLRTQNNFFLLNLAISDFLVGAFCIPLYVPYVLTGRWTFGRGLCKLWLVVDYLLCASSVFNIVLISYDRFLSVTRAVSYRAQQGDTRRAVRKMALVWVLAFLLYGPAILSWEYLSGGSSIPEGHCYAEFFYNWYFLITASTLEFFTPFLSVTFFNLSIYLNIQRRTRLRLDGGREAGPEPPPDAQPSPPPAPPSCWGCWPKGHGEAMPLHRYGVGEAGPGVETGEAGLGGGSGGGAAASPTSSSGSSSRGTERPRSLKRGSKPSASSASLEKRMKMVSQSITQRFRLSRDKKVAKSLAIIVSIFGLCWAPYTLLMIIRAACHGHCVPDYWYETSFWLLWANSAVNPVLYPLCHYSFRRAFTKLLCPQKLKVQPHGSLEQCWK
Sequence of Histamine H3 receptor (Q9QYN8 whole entry): as the sequence (P58406 whole entry) above, with A15T, T286A, G290A, H387R, V389I counted along it
Sequence of Histamine H3 receptor (Rattus norvegicus) (Q9QYN8 whole entry): as the sequence (P58406 whole entry) above, with A15T, T286A, G290A, H387R, V389I counted along it
Sequence of Histamine H2 receptor (Cavia porcellus) (P47747 whole entry): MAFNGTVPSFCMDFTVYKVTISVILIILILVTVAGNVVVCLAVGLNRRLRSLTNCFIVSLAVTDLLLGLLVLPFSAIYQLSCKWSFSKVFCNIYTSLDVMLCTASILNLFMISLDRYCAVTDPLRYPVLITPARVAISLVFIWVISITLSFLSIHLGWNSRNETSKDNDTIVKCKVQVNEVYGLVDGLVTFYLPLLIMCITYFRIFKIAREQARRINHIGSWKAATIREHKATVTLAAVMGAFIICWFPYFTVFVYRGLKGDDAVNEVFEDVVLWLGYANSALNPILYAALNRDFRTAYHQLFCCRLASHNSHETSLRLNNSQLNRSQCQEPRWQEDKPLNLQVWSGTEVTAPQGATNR

| -Log K [1] | ED50 [2] [mg/kg] | -Log K [3] | -Log K [4] | Ki [5] [nM] | SMILES | -Log K [6] |
| --- | --- | --- | --- | --- | --- | --- |
| < 5.9 | 2.2 | 6.9 | < 4.7 | – | CCCC#Cc1ccc(OCCCc2c[nH]cn2)cc1 | – |
| – | – | – | – | 123 | CC(C)(C)C#Cc1ccc(OCCCc2cnc[nH]2)cc1 | – |
| – | 0.12 | 8.6 | < 4.8 | – | C#Cc1ccc(OCCCc2c[nH]cn2)cc1 | < 5.5 |
| – | – | – | – | 140 | CCCC#Cc1ccc(OCCCc2cnc[nH]2)cc1 | – |
| < 5 | 1.3 | 8.1 | < 4.7 | 7.5 | CC#Cc1ccc(OCCCc2c[nH]cn2)cc1 | – |
| < 5.6 | 2.2 | 6.9 | < 4.6 | – | CC(C)(C)C#Cc1ccc(OCCCc2c[nH]cn2)cc1 | – |
| – | – | – | – | 2.3 | C#Cc1ccc(OCCCc2cnc[nH]2)cc1 | – |

| SMILES | -Log K [1] | ED50 [2] [mg/kg] | -Log K [3] | -Log K [4] | Ki [5] [nM] | -Log K [6] |
| --- | --- | --- | --- | --- | --- | --- |
| C[Si](C)(C)C#Cc1ccc(OCCCc2c[nH]cn2)cc1 | – | 1.1 | 7.4 | < 4.6 | 36 | < 5 |
